UPR XBP1 act: activators of adaptive arm of unfolded protein response (XBP1). activation, % at 20 µM. CHO-XBP1 luciferase reporter, IRE1-XBP1 UPR activation, luminescence; percent of tunicamycin response, DMSO as zero. 330,000 tested, 0.33% active;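 active means versus positive control, 20 µM dose yields 30% or more activation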;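 further: 100% = tunicamycin at 10 µg/mL and 0% = DMSO only wells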
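Material: CHO cell line with stable XBP1 luciferase reporter; buffer or medium: F12 medium containing 10% fetal bovine serum; compound: single point, 20 µM final compound, 1% DMSO; incubation: 6 h treatment, 37 °C; measured by: glow luminescence from Steady-Glo reagent; evaluation: activation, % of tunicamycin; control set: tunicamycin high, DMSO low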
CHOP inh: blocks CHOP induction under ER stress; inhibition, % at 10 µM; 220,000 tested, 3.8% active; AID 2732; CHO-K1 CHOP-promoter luciferase, tunicamycin-induced, 15-18 h;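 active means compounds that reduced the stress-induced luciferase reporter signal by more than about 70% of percent inhibition, limit read from the data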;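 further: 0% = tunicamycin plus vehicle and 100% = wells without tunicamycin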
UPR CHOP act: apoptotic UPR (CHOP) activation | CHO-CHOP luciferase reporter, luminescence; percent of tunicamycin response over DMSO baseline | activation, % at 10 µM | 330,000 tested, 0.34% active | AID 449763;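 active means at 10 µM dose, activation of 40% or more, normalized to positive control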;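 further: 100% = tunicamycin at 10 µg/mL and 0% = DMSO alone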
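assay system = CHO CHOP reporter cells | amount = 500 CHO-CHOP cells per well | buffer or medium = F12 with 10% FBS | incubation = 16-18 h cell attachment, then 6 h compound exposure, 37 °C | detection = luminescence read with Steady-Glo | read-out = percent activation relative to tunicamycin control | controls = tunicamycin high control, DMSO low control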
PvdQ inh: blocks Pseudomonas aeruginosa PvdQ acylase activity | inhibition, % at 10 µM | purified PvdQ acylase, fluorescence plate reader | 340,000 tested, 0.063% active; in the data active means inhibition above about 30%, passing the limit was not always enough;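 further: 0% = vehicle neutral wells and 100% = reference inhibitor wells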
CHOP UPR conf: apoptotic UPR (CHOP) activation, confirmed. shares compounds with UPR CHOP act. CHO-CHOP cells, CHOP-luciferase reporter luminescence; percent of tunicamycin response, DMSO as zero. activation, % at 10 µM. 1,000 tested, 64% active; in the data active means activation above about 33%;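 further: 0% = DMSO wells and 100% = tunicamycin 10 µg/mL wells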
Active calls of the source: *; . = no result given. Many of the other results were omitted from the sample, so hits are more common in it than they were.

SMILES	UPR XBP1 act	CHOP inh	UPR CHOP act	PvdQ inh	CHOP UPR conf
N#CC(C#N)=C1C=CC=CN1/C(=C\c1ccccc1)C(=O)c1cccs1	-6	44	122*	0	119*
CCSC1(SCC)N=C(N)C2(C#N)C(c3ccc(OC)c(OC)c3OC)C12C#N (centres undefined)	20	-13	214*	-7	307*
CC(=O)N1CCOc2ccc(S(=O)(=O)NC[C@H]3O[C@@H](n4cnc5c(N)ncnc54)[C@H](O)[C@@H]3O)cc21	2	.	4	-18	.
O=C(Nc1nc(-c2ccccn2)cs1)c1cc(Cl)ccc1[N+](=O)[O-]	-1	19	66*	-11	167*
Cc1ccsc1C(=O)OCC(=O)NC1CCCC(C)C1C (centres undefined)	0	.	1	-14	.
Cc1ccc(S/C=C\C(=O)c2ccccc2)cc1	0	55	69*	-10	56*
O=C(/C=C\c1ccc(-c2ccccc2)o1)c1ccccc1	10	52	79*	16	4
CC(C)c1nnc(NC(=O)c2nc(S(=O)(=O)Cc3ccccc3)ncc2Cl)s1	-9	.	62*	-7	8
N/C(=N\c1nc2c(c(=O)[nH]1)CCC2)Nc1ccccc1C(F)(F)F	1	45	-2	16	.
CN(C)S(=O)(=O)c1ccc(N2CCCC2)c(C(=O)Nc2nc(-c3cc(F)ccc3F)cs2)c1	9	21	0	-6	.
Cc1ccc(/C=C/C(=O)N2CC(C)CC(C)C2)o1 (centres undefined)	0	18	68*	3	2
O=C(C1CC1)N1N=C(c2ccccc2)CC1(O)C(F)(F)C(F)(F)F (centres undefined)	0	.	-1	-12	.
CC(=O)c1cccc(NC(=O)CSc2ncc(C(=O)Nc3ccccc3)c(=O)n2C)c1	-4	.	299*	-5	460*
N#CC12COC3(CCCCC3C1(C#N)C#N)OC2=N (centres undefined)	-2	-82	46*	-14	43*
Cc1cc(C)c(CN2CCN(Cc3ccc(C)o3)C(CCO)C2)c(-n2cccn2)c1 (centres undefined)	-3	14	0	2	.
COC(=O)c1cc2occc2n1Cc1c(F)cccc1Cl	.	46	.	.	.
CCn1c(-c2ccc(F)cc2)cnc1SCC(=O)N1CCCCC1C (centres undefined)	.	37	.	.	.
CCOc1cccc2cc(-c3csc(NC(=O)CCC(=O)N4CCC(C)CC4)n3)c(=O)oc12	37*	86*	95*	4	16
CN(C)C(=O)CSc1cccc2cccnc12	4	30	214*	2	205*
O=C(C[C@H]1C[C@H](C(=O)N2CCCCC2)[C@@]2(CCc3ccccc3)c3[nH]c4cc(-c5ccco5)ccc4c3CCN2C1=O)NCCC1=CCCCC1	0	.	3	2	.
COC(=O)C(CO)NC(=O)C(C)NC(=O)CNC(=O)OCc1ccccc1 (centres undefined)	-4	-11	-1	-9	.
C/C(CCc1oc2c(Br)cc(Br)cc2c1-c1ccc(C)o1)=N\O	7	18	89*	8	-2
OCC[C@@H]1C[C@@H](O)[C@H](O)[C@]2(CCCCO2)O1	-1	-3	-2	-17	.
Cc1ccc(SC(=O)c2c(C)noc2-c2cc(C)on2)cc1	-4	18	57*	2	18
N#Cc1ccccc1Cn1cc(/C=C/[N+](=O)[O-])c2ccccc21	1	-20	85*	-14	5
SMILES	UPR XBP1 act	CHOP inh	UPR CHOP act	PvdQ inh	CHOP UPR conf
COc1ccc(-c2ccc(-c3nc4c(c(=O)[nH]c(=O)n4Cc4ccccc4)n3C)o2)c([N+](=O)[O-])c1	17	90*	59*	2	41*
Cc1ccccc1S(=O)(=O)NC1OC(=O)C(Cl)=C1Cl (centres undefined)	2	-23	47*	-13	40*
CC(=O)N1CC(C)Oc2ccc(S(=O)(=O)NC(CC(=O)O)c3ccccc3)cc21 (centres undefined)	-5	.	1	-15	.
COC(=O)c1ccc(NC(=O)c2nc(S(=O)(=O)Cc3cccc(C)c3)ncc2Cl)cc1	-11	.	95*	-10	27
Cc1cc(=O)[nH]c(N/N=C/c2ccc(Br)s2)n1	-4	3	3	-9	.
CC(C)(C)c1ccc(C(=O)Oc2ccc3c(c2)OCC3=O)cc1	8	47	3	-4	.
Cc1ccc(CS(=O)Cc2ccc(C(=O)NCc3ccccc3Br)o2)cc1 (centres undefined)	3	.	1	-3	.
Cc1nc(N2CCN(C)CC2)c2sc(=S)n(-c3ccccc3)c2n1	1	-13	1	5	.
CCOC(=O)c1ccc(NC2=CC(=O)C(=O)c3ccccc32)cc1	9	17	65*	-14	9
CCOC(=O)C(=Cc1ccc(OCc2ccc([N+](=O)[O-])cc2)c(OC)c1)C(=O)OCC	5	66	219*	-11	247*
CCCCn1c(/C=N/Nc2nc3ccccc3[nH]2)nc2ccccc21	28	-39	113*	-7	294*
COc1ccc(C(=O)c2ccccc2)cc1	-1	-1	2	8	.
Cc1nnc(N2CCCC(C(=O)NCc3ccc(OC(C)C)cc3)C2)c2nn(-c3ccccc3)c(C)c12 (centres undefined)	-5	.	2	11	.
CN(C)C(=O)Cn1cnc2c(cnn2-c2ccc(F)cc2)c1=O	-5	.	-1	2	.
O=C(CCl)Nc1ccc(-c2ccccc2)cc1	2	-49	43*	-13	47*
O=C(NCc1cccnc1)/C(=C/c1ccc(-c2cccc(Cl)c2)o1)S(=O)(=O)c1ccccc1	-8	94*	83*	9	114*
Clc1ccc(Cn2cnc3ccccc32)cc1	-1	13	0	-5	.
COc1ccc2cc3cc(C(=O)NCCN4CCN(c5ccccc5F)CC4)oc3nc2c1	5	54	1	-10	.
CCOc1ccccc1NC(=O)c1cc(C(=O)Nc2ccccc2OCC)cc(N2C(=O)CCC2=O)c1	4	31	1	-14	.
CCC(Sc1nc(C)cc(=O)[nH]1)C(=O)Nc1sc2c(c1C#N)CCCC2 (centres undefined)	0	19	1	-6	.
COc1ccc(OC)c2sc(N(CCN(C)C)C(=O)/C=C/c3cccs3)nc12	7	.	67*	-9	11
S=C1SCN(Cc2ccccn2)CN1Cc1ccco1	2	-84	102*	7	50*
CCn1c(SCC(=O)NCc2ccccc2)nc2ccccc2c1=O	-2	7	0	-6	.
Cc1cc(N/N=C/c2cccc(Cl)c2)nc(-n2nc(C)cc2C)n1	6	-29	51*	4	7
Oc1c(C(Nc2ccccn2)c2ccccn2)ccc2cccnc12 (centres undefined)	15	66	59*	-1	71*
CC(=O)c1sc(NC(=O)c2cc(-c3ccccc3)nn2-c2ccccc2)nc1C	-4	-1	-1	-4	.
O=C(Cn1cc(/C=C\[N+](=O)[O-])c2ccccc21)Nc1ccccc1	11	-31	61*	-10	115*

High-throughput results as filed in PubChem.
